Fh CTSL1 inh = counter-screen for PFM18AAP inhibitors: inhibitors of F. hepatica cathepsin L1; recombinant F. hepatica cathepsin L1, Z-Leu-Arg-MCA fluorescence; inhibition, % at 5.96 µM; AID 1906; 300,000 tested, 0.49% active;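 active means inhibition above the mean of all tested compounds plus 3 SD, set per screening campaign, cut at about 17% in these data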;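 further: 0% = plate median of test compound wells and 100% = 1 µM Z-Phe-Ala-diazomethylketone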
NSD2 HMT inh = blocks human histone methyltransferase NSD2; NSD2 peptide methylation, AlphaScreen, 120 min; inhibition, % at 12.5 µM; AID 743445; O96028; 310,000 tested, 0.54% active; in the data active means inhibition above about 50%
Target sequence (O96028 whole entry, looked up): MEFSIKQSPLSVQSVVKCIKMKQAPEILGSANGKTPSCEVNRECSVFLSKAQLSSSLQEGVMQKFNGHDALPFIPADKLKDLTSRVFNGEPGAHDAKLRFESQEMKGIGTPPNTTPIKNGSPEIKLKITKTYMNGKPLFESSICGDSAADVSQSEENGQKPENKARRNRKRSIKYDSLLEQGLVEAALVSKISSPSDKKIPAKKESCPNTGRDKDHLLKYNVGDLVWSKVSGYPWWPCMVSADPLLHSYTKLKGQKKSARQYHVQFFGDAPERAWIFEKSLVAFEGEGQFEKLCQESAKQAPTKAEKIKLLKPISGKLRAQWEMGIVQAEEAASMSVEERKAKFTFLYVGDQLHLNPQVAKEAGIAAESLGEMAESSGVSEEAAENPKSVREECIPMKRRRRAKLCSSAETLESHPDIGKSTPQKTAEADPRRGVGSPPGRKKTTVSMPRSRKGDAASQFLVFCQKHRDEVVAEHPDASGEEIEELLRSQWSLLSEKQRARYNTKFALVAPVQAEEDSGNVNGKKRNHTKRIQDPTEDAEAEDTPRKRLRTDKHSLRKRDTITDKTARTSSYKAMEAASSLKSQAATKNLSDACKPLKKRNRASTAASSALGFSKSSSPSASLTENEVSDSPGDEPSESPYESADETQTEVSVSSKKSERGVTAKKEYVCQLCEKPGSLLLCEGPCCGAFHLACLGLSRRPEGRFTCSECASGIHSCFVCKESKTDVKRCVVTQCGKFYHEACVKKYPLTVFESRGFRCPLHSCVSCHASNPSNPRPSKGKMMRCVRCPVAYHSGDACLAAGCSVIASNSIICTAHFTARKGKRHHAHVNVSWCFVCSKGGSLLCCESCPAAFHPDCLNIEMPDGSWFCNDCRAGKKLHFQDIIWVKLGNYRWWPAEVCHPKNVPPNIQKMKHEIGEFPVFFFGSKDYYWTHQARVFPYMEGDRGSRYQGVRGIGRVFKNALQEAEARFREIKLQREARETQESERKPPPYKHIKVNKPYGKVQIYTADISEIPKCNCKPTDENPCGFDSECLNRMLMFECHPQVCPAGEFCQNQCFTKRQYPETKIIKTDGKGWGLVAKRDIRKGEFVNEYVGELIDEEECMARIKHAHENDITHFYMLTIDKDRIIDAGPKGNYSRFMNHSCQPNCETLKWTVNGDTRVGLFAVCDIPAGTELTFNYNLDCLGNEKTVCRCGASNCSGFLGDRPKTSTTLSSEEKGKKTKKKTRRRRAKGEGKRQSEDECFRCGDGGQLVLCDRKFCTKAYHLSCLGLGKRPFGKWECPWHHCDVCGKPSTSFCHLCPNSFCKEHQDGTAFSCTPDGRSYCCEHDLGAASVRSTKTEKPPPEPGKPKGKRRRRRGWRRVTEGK
TDP2 inh = blocks human TDP2 phosphodiesterase activity; O95551; recombinant TDP2, T5PNP hydrolysis, p-nitrophenol absorbance 415 nm; inhibition, % at 12.8 µM; 370,000 tested, 0.34% active;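 active means inhibition above the mean of all tested compounds plus 3 SD, set per campaign, cut at about 25% in these data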;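 further: 0% = DMSO with enzyme and 100% = buffer with substrate but no TDP2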
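Test system: Human TDP2 enzyme | Reagent: 5 mM T5PNP | Compound dosing: 12.8 µM single point, 1% DMSO | Incubation: Enzyme reaction with compound for 2 h at 37 °C | Technique: p-Nitrophenol epi absorbance | Read-out: % inhibition relative to enzyme-containing and enzyme-free wells | Benchmarks: High control without enzyme, low control DMSO plus TDP2 | Replicates: Singlicate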
SUMO HTRF inh = SUMOylation inhibition | HTRF SUMOylation assay, SAE1/SAE2 + UBC9, in vitro | P63279 | AID 2006 | inhibition, % at 35 µM | 290,000 tested, 0.36% active; in the data active means inhibition above about 50%, passing the limit was not always enough
Starred values were filed as active, the others as inactive; x = not tested or not shown; ! = a repeat was not active. The list is not random: actives were taken first. Their share in the collection is about 1.2%.

SMILES | Fh CTSL1 inh | NSD2 HMT inh | TDP2 inh | SUMO HTRF inh
Cc1cc(C(=O)CCl)c(C)n1CCc1ccc(Cl)cc1 | 21.2* | 0.4 | -4.1 | 11.8
O=C(/C=C/c1ccc(-c2ccccc2)o1)c1ccccc1 | 64.3* | 0.7 | -9.2 | 25.8
Cc1ccc(OC(C)C(=O)Nc2cccc(S(=O)(=O)N3CCCCCC3)c2)cc1 (configuration not stated) | x | -0.3 | -8.3 | x
COc1ccc(-n2cccc2/C=C2\C(=N)N3N=C(c4ccco4)SC3=NC2=O)cc1 | 1.1 | 17.9 | 10.8 | 87.8*
CCNC(=O)COC(=O)c1cc(-c2ccco2)nc2ccccc12 | -4.3 | 0.1 | 2.4 | 43.5
CCc1oc(C(=O)O)cc1CN(CC)CC | -1.5 | 7.3 | 6.5 | -3.2
Cc1ccc(/C=C(\NC(=O)c2ccccc2)C(=O)OCc2ccccc2)cc1 | 21.6* | -1.8 | 11.8 | -9.2
CSc1nc(N(CCO)CCO)c2sc3nc(-c4ccco4)c4c(c3c2n1)CCC4 | x | 0.4 | 1.4 | 62.0*
CC(=O)N1CCN(C(=O)c2ccc(S(=O)(=O)Nc3ccccc3C)cc2)CC1 | 1.5 | -0.7 | 17.6 | x
COc1ccc(-c2nc3cc(C)c(Br)c(C)n3c2Cc2ccccc2C(F)(F)F)cc1OC | x | x | 8.5 | x
CCOc1ccc(-c2cn[nH]c2N)cc1 | 2.3 | -0.5 | x | 23.1
CN(c1ncc(C(F)(F)F)cc1Cl)n1cc(C(=O)O)c2ccccc2c1=O | 0.7 | 0.8 | -0.3 | 2.8
COc1ccc(C2CC(=O)N3CN(c4ccc(C)c(Cl)c4)CSC3=C2C#N)cc1 (configuration not stated) | 2.9 | x | -5.7 | 22.9
CC(=O)CC[C@H]1CC[C@]2(CCCN(C(=O)C3CCCCC3)C2)O1 | x | x | -3.5 | x
COCCn1c(SCC(=O)c2ccc3c(c2)OCCO3)nnc1-c1ccco1 | -1.1 | -2.2 | -2.8 | 24.5
Cc1cc(C)c(/C=N/NC(=O)c2nnn(-c3nonc3N)c2CN2CCC(C)CC2)c(C)c1 | 2.0 | 0.2 | -12.2 | -40.8
CCOC(=O)c1c(-c2ccccc2)oc2ccc(OC(C)C(=O)O)cc12 (configuration not stated) | 3.0 | -5.2 | -2.1 | 55.1*
Cc1cccc2c(N=Nc3ccc(S(=O)(=O)Nc4ccc(Cl)cc4)cc3[N+](=O)[O-])c(O)[nH]c12 | 0.0 | -2.5 | -8.2 | 68.5*
O=C(NCc1ccccc1)[C@@H]1CCCN1C(=O)[C@H]1CCCN1C(=O)c1cc(F)cc(F)c1 | x | x | -7.1 | x
NC(=S)NNc1cccc2cccnc12 | 2.7 | 4.9 | 15.3 | 92.4*
O=C(Cn1ncc2c(=O)oc3ccccc3c21)N(Cc1ccco1)C1CCCCC1 | 44.4* | x | 3.0 | 8.3
CCCCC(C(=O)OCC)C(N)Cc1ccc(F)cc1 (configuration not stated) | -6.2 | -3.5 | -13.4 | 74.0*
CCOC(=O)c1c(-c2ccccc2)oc2ccc(OC(C)=O)cc12 | -31.7 | -3.9 | -1.1 | 17.2
Nc1nonc1C(=O)N/N=C/c1ccc(Br)o1 | 1.0 | -2.1 | -2.0 | 7.3
C/C(=N\NC(=O)CSc1nc2ccccc2o1)c1cccc(O)c1 | -0.1 | -1.2 | -4.9 | 5.1
SMILES | Fh CTSL1 inh | NSD2 HMT inh | TDP2 inh | SUMO HTRF inh
CC(=O)c1ccc(NC(=O)Nc2cccnc2)cc1 | x | -0.9 | -15.0 | 58.2*
COc1cccc2cc(C(=O)NCC3CCCO3)c(=O)oc12 (configuration not stated) | -0.7 | -7.4 | -15.2 | 21.3
CCOC(=O)C(C(=O)OCC)N(C#N)c1nc(OC)nc(N(C)C)n1 | 76.8* | -2.4 | 11.1 | 9.2
CC(=O)n1c(Cl)c(NC(=O)CCl)c2ccccc21 | 37.1* | x | 0.6 | 21.6
Cc1ccc(/C=N\NC(=O)/C(=C\Nc2nccc(C)n2)NC(=O)c2ccccc2)cc1 | 21.9* | x | 2.3 | -9.3
COc1ccc2nc(-c3ccco3)c(-c3ccco3)nc2c1 | 10.9 | -6.0 | 15.4 | 71.2*
CC(=O)c1ccc(NC(=O)CSc2nnc(-c3ccco3)c(-c3ccco3)n2)cc1 | 8.4 | 28.7 | 7.0 | 89.6*
O=C(Nc1ccncc1)c1cccc(S(=O)(=O)N2CCc3ccccc32)c1 | 16.8* | -0.3 | -13.2 | x
CC(=O)Nc1ccc(C(=O)NCC2(N3CCCCC3)CCCCC2)cc1 | 20.6* | x | -4.0 | 9.6
COc1ccc(C(c2nnnn2C2CCCCC2)N2CCN(C)CC2)c(OC)c1 (configuration not stated) | 17.9* | -6.2 | 7.6 | 3.0
Nc1ccccc1Nc1ccccc1 | 18.6* | 19.1 | -1.3 | 33.8
O=C(NCC1CCCO1)c1cc(S(=O)(=O)N2CCOCC2)c(Cl)cc1Cl (configuration not stated) | x | 27.0 | 2.7 | 9.0
CC(C)C[C@H](NC(=O)OC(C)(C)C)C(=O)N[C@@H](CO)[C@H](O)[C@@H]1C[C@@H]1C(=O)NC1CC1 | 19.7* | x | -3.0 | -4.9
CCc1cccc(CC)c1NC(=S)/C(=C(\[O-])c1ccc(Cl)s1)[n+]1ccccc1 | 34.2* | 3.7 | -3.2 | 4.5
CN(C)/C=C1\C(=O)N(c2ccc(Cl)cc2)CS1(=O)=O | 0.2 | -1.5 | 7.6 | -2.4
Nc1[nH]c(C(=O)c2ccccc2)c(-c2ccc(Cl)cc2)c1C(=O)c1c[nH]c2cc(F)ccc12 | x | x | -1.5 | x
CCOc1cc(C2CC(=O)N3CN(C4CCCCC4)CSC3=C2C#N)ccc1O (configuration not stated) | 79.6* | x | -8.2 | 12.9
COCCNC(=O)C1(C)CCCN(Cc2cn(C)c3ccccc23)C1 (configuration not stated) | x | 0.4 | -0.7 | x
O=C(CSc1ccc(-c2ccco2)nn1)c1cccc([N+](=O)[O-])c1 | 3.1 | 1.2 | -9.4 | 73.2*
CCCCn1c(NC(=O)c2ccc(F)cc2)c(C#N)c2nc3ccccc3nc21 | -5.4 | x | x | x
Cc1cc(N2CCNC[C@H]2C)ccc1N1CCN(Cc2ccccc2)[C@H](C)C1 | x | x | -2.7 | x
COCCN1C(=O)Cc2c1nc(N)c1c(N)nc(N3CCN(c4ccc(F)cc4)CC3)c(C#N)c21 | 0.7 | 2.4 | 13.5 | 92.9*
O=C1NCCCC2c3cc(O)c4ccccc4c3OC12N1CCCCC1 (configuration not stated) | 28.8* | x | 56.7* | 56.1*
CC(=O)N1CCN(CC(=O)Nc2ccc3c(c2)CCC3)CC1 | -0.7 | 2.8 | 3.7 | -8.9
CCn1c(SCC(=O)c2ccc3c(c2)OCCO3)nnc1-c1ccco1 | 17.0* | -0.5 | 11.6 | 13.6
SMILES | Fh CTSL1 inh | NSD2 HMT inh | TDP2 inh | SUMO HTRF inh
CNC12CCc3cc(OC)c(OC)c(c31)-c1cc3c(cc1C2)OCO3 (configuration not stated) | x | x | -1.0 | x
O=C(/C=C(\Nc1ccc(Br)c(F)c1)c1ccccc1)c1ccccc1 | x | x | -1.7 | x
O=C(O)C1CC(=O)N(c2ccc(F)cc2)C1 (configuration not stated) | -0.3 | 0.6 | 5.0 | 7.1
Cc1c2cc(O)c(=O)cc-2oc2cc(O)c(O)cc12 | -14.8 | x | 45.8* | 91.9*!
CN1CCO/C1=C(\C(Cl)=C(Cl)Cl)[N+](=O)[O-] | 0.9 | 2.1 | 5.3 | -5.5
Cc1ccc(S(=O)(=O)N2CCOCC2)cc1C(=O)O | 2.2 | -0.3 | -3.0 | 8.9
Cc1nnc2sc(SCC(=O)N3CCCCC3)nn2c1=O | 0.7 | -2.0 | -17.1 | 11.7

High-throughput results (PubChem BioAssay)
